Reference: ChEMBL document CHEMBL3352204, “Cytotoxic and Antibacterial Quinone Sesquiterpenes from a Myrothecium Fungus” (J Nat Prod, 2014)
≈ marks a conversion by molar mass, not a printed value. Calls of active or inactive are those of the source. The calls are words filed in the database; no cut-off is given here.

How the values were obtained:
A549 = experiment: Cytotoxicity against human A549 cells assessed as inhibition of cell growth after 72 hrs by MTT assay; assay type: functional, cell-based; settings: A549, 72 h
Outline: (§1)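 Cells grown in RPMI-1640 with 10% FBS at 37 °C under 5% CO2, seeded at 5 × 10^4 cells/mL and allowed about 24 h to attach. Medium was replaced and compound in DMSO added at final 0.016–50 μg/mL (5-fold steps), in quadruplicate, for 72 h. MTT was then given for 4 h, formazan dissolved in DMSO and OD read at 570 nm. IC50 obtained by nonlinear logistic regression.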

HeLa = experiment: Cytotoxicity against human HeLa cells assessed as inhibition of cell growth after 72 hrs by MTT assay; assay type: functional, cell-based; outline: as §1
HepG2 = experiment: Cytotoxicity against human HepG2 cells assessed as inhibition of cell growth after 72 hrs by MTT assay; assay type: functional, cell-based; settings: HepG2, 72 h; outline: as §1
Staphylococcus aureus = experiment: Antibacterial activity against Staphylococcus aureus ATCC 6538 after 7 hrs by Alamar Blue assay; assay type: functional; settings: ATCC 6538, 7 h
Outline: (§2)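 Strains kept in 20% glycerol at −80 °C, grown in MHB 12 h at 37 °C with shaking at 150 rpm, then adjusted to 1 × 10^5 CFU/mL in MHB. Suspension held Alamar Blue (8% v/v) and 2-fold diluted compound in DMSO (4% v/v), final 1.562–100 μg/mL, in triplicate. Incubated 7 h at 37 °C in the dark. MIC is the lowest concentration whose well stays blue.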

Bacillus cereus = experiment: Antibacterial activity against Bacillus cereus CMCC 63302 after 7 hrs by Alamar Blue assay; assay type: functional; settings: CMCC 63302, 7 h; outline: as §2
Escherichia coli = experiment: Antibacterial activity against Escherichia coli ATCC 8739 after 7 hrs by Alamar Blue assay; assay type: functional, organism-based; outline: as §2
Salmonella typhimurium = experiment: Antibacterial activity against Salmonella typhimurium CMCC 50115 after 7 hrs by Alamar Blue assay; assay type: functional, organism-based; settings: Salmonella enterica subsp. enterica serovar Typhimurium; outline: as §2
Shigella dysenteriae = experiment: Antibacterial activity against Shigella dysenteriae CMCC 51252 after 7 hrs by Alamar Blue assay; assay type: functional, organism-based

C=C1CC[C@H]2[C@](C)(CO)CCC[C@]2(C)[C@H]1C[C@]12O[C@H]1[C@@H](O)C(CO)=C(Cl)C2=O
IC50 (A549): 8 µM | IC50 (HeLa): 7.9 µM | IC50 (HepG2): 15.2 µM | MIC (Staphylococcus aureus): 12.5 µg/mL (≈ 30.4 µM) | MIC (Bacillus cereus): 25 µg/mL (≈ 60.8 µM) | MIC (Escherichia coli): inactive | MIC (Salmonella typhimurium): inactive | MIC (Shigella dysenteriae): inactive

C=C1CC[C@H]2[C@](C)(CO)CCC[C@]2(C)[C@H]1CC1=C(O)C(=O)[C@](O)(CO)[C@H](O)[C@H]1O
IC50 (A549): > 50 µM | IC50 (HeLa): > 50 µM | IC50 (HepG2): > 50 µM | MIC (Staphylococcus aureus): > 100 µg/mL | MIC (Bacillus cereus): > 100 µg/mL | MIC (Escherichia coli): inactive | MIC (Salmonella typhimurium): inactive | MIC (Shigella dysenteriae): inactive

C=C1CC[C@H]2[C@](C)(CO)CCC[C@]2(C)[C@H]1C[C@@]12O[C@@H]1[C@@H](O)C(CO)=CC2=O
IC50 (A549): 41.5 µM | IC50 (HeLa): 35.9 µM | IC50 (HepG2): 34.2 µM | MIC (Staphylococcus aureus): 50 µg/mL (≈ 133 µM) | MIC (Bacillus cereus): 100 µg/mL (≈ 266 µM) | MIC (Escherichia coli): inactive | MIC (Salmonella typhimurium): inactive | MIC (Shigella dysenteriae): inactive

C[C@@]1(CO)CCC[C@]2(C)[C@H]3C[C@@]45O[C@@H]4C(=O)[C@]4(CO)O[C@@H]4[C@]5(O)CC3=CC[C@@H]12 [HYMENOPSIN B]
IC50 (A549): 1.3 µM | IC50 (HeLa): 4.5 µM | IC50 (HepG2): 3.2 µM | MIC (Staphylococcus aureus): > 100 µg/mL | MIC (Bacillus cereus): > 100 µg/mL | MIC (Escherichia coli): inactive | MIC (Salmonella typhimurium): inactive | MIC (Shigella dysenteriae): inactive

C=C1CC[C@H]2[C@](C)(COC(C)=O)CCC[C@]2(C)[C@H]1C[C@@]12O[C@@H]1[C@@H](O)C(CO)=CC2=O
IC50 (A549): 18 µM | IC50 (HeLa): 19.6 µM | IC50 (HepG2): 27.8 µM | MIC (Staphylococcus aureus): 50 µg/mL (≈ 119 µM) | MIC (Bacillus cereus): > 100 µg/mL | MIC (Escherichia coli): inactive | MIC (Salmonella typhimurium): inactive | MIC (Shigella dysenteriae): inactive

C=C1CC[C@H]2[C@](C)(COC(C)=O)CCC[C@]2(C)[C@H]1C[C@]12O[C@H]1[C@H](O)C(CO)=CC2=O
IC50 (A549): 29.4 µM | IC50 (HeLa): 19.2 µM | IC50 (HepG2): 37.8 µM | MIC (Staphylococcus aureus): 100 µg/mL (≈ 239 µM) | MIC (Bacillus cereus): > 100 µg/mL | MIC (Escherichia coli): inactive | MIC (Salmonella typhimurium): inactive | MIC (Shigella dysenteriae): inactive

CC(C)(O/N=C(\C(=O)N[C@@H]1C(=O)N2C(C(=O)[O-])=C(C[n+]3ccccc3)CS[C@H]12)c1csc(N)n1)C(=O)O [CEFTAZIDIME]
MIC (Staphylococcus aureus): 12.5 µg/mL (≈ 22.9 µM)

C=C1CC[C@H]2[C@](C)(CO)CCC[C@]2(C)[C@H]1C[C@]12O[C@H]1[C@@H](O)C(CO)=CC2=O
IC50 (A549): 39.8 µM | IC50 (HeLa): 29.3 µM | IC50 (HepG2): 48.5 µM | MIC (Staphylococcus aureus): 50 µg/mL (≈ 133 µM) | MIC (Bacillus cereus): 100 µg/mL (≈ 266 µM) | MIC (Escherichia coli): inactive | MIC (Salmonella typhimurium): inactive | MIC (Shigella dysenteriae): inactive

NC[C@H]1O[C@H](O[C@H]2[C@H](O)[C@@H](O[C@H]3O[C@H](CO)[C@@H](O)[C@H](N)[C@H]3O)[C@H](N)C[C@@H]2N)[C@H](O)[C@@H](O)[C@@H]1O [KANAMYCIN]
MIC (Bacillus cereus): 6.25 µg/mL (≈ 12.9 µM)

COc1cccc2c1C(=O)c1c(O)c3c(c(O)c1C2=O)C[C@@](O)(C(=O)CO)C[C@@H]3O[C@H]1C[C@H](N)[C@H](O)[C@H](C)O1 [DOXORUBICIN]
IC50 (A549): 0.69 µM | IC50 (HeLa): 0.47 µM
